# ChEMBL document CHEMBL1255570, “Click-chemistry-derived triazole ligands of arginine-glycine-aspartate (RGD) integrins with a broad capacity to inhibit adhesion of melanoma cells and both in vitro and in vivo angiogenesis” (J Med Chem, 2010)
# How the values were obtained:
# Integrin alpha-V/beta-3 = Integrin alpha-V/beta-3 (Homo sapiens, UniProt P05106+P06756); assay: Displacement of [125I]echistatin from human integrin alphaVbeta3; assay type: protein-complex assay
# How it was run: (§1)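 Solid-phase competition binding to αvβ3 and αvβ5 purified from human placenta. Receptors coated overnight at 4 °C (αvβ3 at 500 ng/mL, αvβ5 at 1000 ng/mL) in Tris pH 7.4 buffer with Ca2+, Mg2+ and Mn2+, then blocked with 1% BSA. [125I]echistatin used at 0.05 nM (αvβ3) or 0.1 nM (αvβ5) against test compound from 100 μM to 0.01 nM. Incubation 3 h at room temperature, in triplicate. Nonspecific binding defined with 1 μM unlabeled echistatin. IC50 taken as 50% inhibition of radioligand binding.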
# Integrin alpha-V/beta-5 = Integrin alpha-V/beta-5 (Homo sapiens, UniProt P06756+P18084); assay: Displacement of [125I]echistatin from human integrin alphaVbeta5; assay type: protein-complex assay; how it was run: as §1
# Integrin alpha-V/beta-5, sequence (P06756 31-889 limits assumed): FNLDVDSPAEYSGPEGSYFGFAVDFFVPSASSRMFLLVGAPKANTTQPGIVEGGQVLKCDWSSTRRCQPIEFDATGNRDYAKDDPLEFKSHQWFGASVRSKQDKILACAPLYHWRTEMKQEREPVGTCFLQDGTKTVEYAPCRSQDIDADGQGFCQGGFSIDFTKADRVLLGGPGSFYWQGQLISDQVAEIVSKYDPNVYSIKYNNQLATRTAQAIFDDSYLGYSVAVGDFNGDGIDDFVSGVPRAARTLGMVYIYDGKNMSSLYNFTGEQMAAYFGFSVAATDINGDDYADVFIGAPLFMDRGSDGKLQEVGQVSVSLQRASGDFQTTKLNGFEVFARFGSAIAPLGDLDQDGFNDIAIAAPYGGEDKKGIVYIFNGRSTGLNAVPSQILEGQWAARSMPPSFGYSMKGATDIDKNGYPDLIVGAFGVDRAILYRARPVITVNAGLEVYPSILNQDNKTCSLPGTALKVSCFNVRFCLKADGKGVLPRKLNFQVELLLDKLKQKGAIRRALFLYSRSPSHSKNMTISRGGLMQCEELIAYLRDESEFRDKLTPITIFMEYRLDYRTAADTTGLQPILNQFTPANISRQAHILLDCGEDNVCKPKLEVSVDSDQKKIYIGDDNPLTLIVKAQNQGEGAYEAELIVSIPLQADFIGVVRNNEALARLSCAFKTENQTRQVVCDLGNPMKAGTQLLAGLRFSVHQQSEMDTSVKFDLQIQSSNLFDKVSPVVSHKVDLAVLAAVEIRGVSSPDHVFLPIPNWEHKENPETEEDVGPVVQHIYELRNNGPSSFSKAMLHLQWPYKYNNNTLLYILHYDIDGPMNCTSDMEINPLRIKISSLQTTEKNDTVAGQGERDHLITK
# Integrin alpha-V/beta-5, sequence (P06756 891-1048 limits assumed): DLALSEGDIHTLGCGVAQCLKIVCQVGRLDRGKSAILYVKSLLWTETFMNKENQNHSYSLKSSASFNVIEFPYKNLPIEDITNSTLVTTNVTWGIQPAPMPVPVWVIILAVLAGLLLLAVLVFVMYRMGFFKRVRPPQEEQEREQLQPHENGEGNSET
# Integrin alpha-V/beta-5, sequence (P18084 24-799 limits assumed): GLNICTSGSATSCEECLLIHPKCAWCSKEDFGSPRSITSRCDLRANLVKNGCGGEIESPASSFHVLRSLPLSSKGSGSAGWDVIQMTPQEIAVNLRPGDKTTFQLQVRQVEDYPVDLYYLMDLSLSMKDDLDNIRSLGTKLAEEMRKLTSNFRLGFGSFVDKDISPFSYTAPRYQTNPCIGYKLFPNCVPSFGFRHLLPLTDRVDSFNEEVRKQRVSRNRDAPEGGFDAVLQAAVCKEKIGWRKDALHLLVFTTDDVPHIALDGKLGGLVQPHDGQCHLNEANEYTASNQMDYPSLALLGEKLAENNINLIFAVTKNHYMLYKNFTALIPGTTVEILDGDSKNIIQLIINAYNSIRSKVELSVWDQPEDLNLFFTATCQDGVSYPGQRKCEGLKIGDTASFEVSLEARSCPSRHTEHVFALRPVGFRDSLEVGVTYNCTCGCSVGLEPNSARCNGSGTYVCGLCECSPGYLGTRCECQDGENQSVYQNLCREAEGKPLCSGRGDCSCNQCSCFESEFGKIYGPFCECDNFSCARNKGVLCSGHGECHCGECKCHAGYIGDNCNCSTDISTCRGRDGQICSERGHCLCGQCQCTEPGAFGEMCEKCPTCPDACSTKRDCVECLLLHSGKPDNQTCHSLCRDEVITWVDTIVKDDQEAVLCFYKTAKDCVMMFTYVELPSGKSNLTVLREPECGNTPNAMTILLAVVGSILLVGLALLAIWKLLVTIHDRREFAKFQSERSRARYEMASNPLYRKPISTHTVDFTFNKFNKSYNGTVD
# Integrin alpha-V/beta-3, sequence (P05106 27-788 limits assumed): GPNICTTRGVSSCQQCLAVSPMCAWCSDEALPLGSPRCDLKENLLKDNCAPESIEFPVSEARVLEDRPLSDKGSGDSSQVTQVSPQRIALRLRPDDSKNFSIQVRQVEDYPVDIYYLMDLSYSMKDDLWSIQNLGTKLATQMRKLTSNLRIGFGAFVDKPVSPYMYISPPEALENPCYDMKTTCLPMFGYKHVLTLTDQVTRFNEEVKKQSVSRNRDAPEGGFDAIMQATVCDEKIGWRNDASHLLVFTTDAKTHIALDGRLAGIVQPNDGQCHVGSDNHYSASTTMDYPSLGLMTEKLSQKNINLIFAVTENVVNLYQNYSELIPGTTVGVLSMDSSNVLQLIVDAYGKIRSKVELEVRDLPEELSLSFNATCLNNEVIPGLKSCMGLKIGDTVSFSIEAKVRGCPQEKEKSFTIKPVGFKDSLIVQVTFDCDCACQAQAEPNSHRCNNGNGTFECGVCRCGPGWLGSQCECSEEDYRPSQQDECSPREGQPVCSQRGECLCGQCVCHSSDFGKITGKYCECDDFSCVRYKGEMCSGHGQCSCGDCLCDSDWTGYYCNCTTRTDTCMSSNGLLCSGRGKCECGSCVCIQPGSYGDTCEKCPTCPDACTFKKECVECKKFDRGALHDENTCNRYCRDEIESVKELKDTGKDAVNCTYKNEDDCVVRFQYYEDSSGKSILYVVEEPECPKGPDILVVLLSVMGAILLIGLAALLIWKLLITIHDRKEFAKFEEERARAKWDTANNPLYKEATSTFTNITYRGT
# Integrin alpha-V/beta-3, sequence (P06756 31-889 limits assumed): as the sequence (P06756 31-889 limits assumed) above
# Integrin alpha-V/beta-3, sequence (P06756 891-1048 limits assumed): as the sequence (P06756 891-1048 limits assumed) above
IC50 (Integrin alpha-V/beta-3) [µM],IC50 (Integrin alpha-V/beta-5) [µM],Compound
> 10,> 10,NC(N)=NCc1cn(CC(=O)N(CC(=O)O)c2ccccc2)nn1
> 10,> 10,N=C(N)NCCc1cn(CC(=O)N(CC(=O)O)c2ccccc2)nn1
> 10,> 10,NC(N)=NCCCc1cn(CC(=O)N(CC(=O)O)c2ccccc2)nn1
> 10,> 10,N=C(N)N1CCN(CCc2cn(CC(=O)N(CC(=O)O)c3ccccc3)nn2)CC1
